A selection: hits, their analogues and other compounds. The true share with any hit is near 0.59%.
TRPML3 ag: human mucolipin-3 channel agonism; HEK293 TRPML3-YFP, Fluo-8 calcium fluorescence; 100% = the carbachol control signal; actives 0.29% (n = 220,000); AID 1448; Q8TDD5; activation, % at 3 µM;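 active = activation above its plate's cutoff, the mean activation of the plate's test wells plus 3 SD, cut at about 12% in these data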;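 note: 0% = DMSO only wells and 100% = carbachol wells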
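Material: TRPML3-YFP stable HEK293 cells | Dosing: One concentration, 3 µM nominal, 0.3% DMSO | Timing: 125 s total fluorescence read per well | Technique: Fluo-8 calcium dye fluorescence, ex 470-495, em 515-575 nm | Measure: Percent activation from peak-to-basal fluorescence ratio, scaled between DMSO and carbachol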
OXTR agonist: activates the human oxytocin receptor. P30559. activation, % at 3 µM. CHO-OTR cells, Fluo-8 calcium fluorescence; normalized: DMSO 0%, oxytocin 100%. AID 2435. actives 0.32% (n = 320,000);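 active = activation above the mean of all tested compounds plus 3 SD, cutoff set per screening run, cut at about 20% in these data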;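 note: peak over basal fluorescence ratio from a 100 s FLIPR kinetic read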
Target sequence (P30559 whole entry, looked up): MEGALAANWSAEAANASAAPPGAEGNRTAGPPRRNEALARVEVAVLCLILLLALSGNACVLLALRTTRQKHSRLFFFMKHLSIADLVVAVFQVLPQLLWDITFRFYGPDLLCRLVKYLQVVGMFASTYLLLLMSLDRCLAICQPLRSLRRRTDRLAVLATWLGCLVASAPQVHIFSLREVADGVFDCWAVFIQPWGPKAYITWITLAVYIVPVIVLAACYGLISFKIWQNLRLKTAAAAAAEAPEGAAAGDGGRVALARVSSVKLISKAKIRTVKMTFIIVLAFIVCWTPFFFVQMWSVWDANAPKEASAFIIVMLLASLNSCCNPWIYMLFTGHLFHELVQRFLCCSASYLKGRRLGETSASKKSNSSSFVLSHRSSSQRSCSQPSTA
zfTRPN1 agonist: agonists of zebrafish TRPN1 channel; activation, % at 3 µM; HEK293 zebrafish TRPN1-YFP, Fluo-8 calcium fluorescence; 100% = response to 87 µM carbachol; actives 0.18% (n = 220,000);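 active = activation above its plate's cutoff, the mean activation of test wells on that plate plus 3 SD, cut at about 19% in these data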;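 note: 0% = DMSO alone and 100% = 87 µM carbachol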
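Material: zebrafish TRPN1-YFP in HEK293 cells; Doses: single test compound dose, 3 µM nominal, 0.3% DMSO; Timing: dye loading 1 h at 37 °C, then 30 min room temperature; Technique: intracellular calcium fluorescence with Fluo-8; Benchmarks: high carbachol 87 µM, low DMSO alone.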
OXTR potentiate: human OXTR potentiation | P30559 | CHO-OTR cells, Fluo-8 calcium fluorescence, potentiator mode; 0% = oxytocin EC15, 100% = EC100 | activation, % at 3 µM | actives 0.061% (n = 320,000) | AID 2445;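 active = activation above that plate's cutoff, the mean activation of tested compounds plus 3 SD, cut at about 6.6% in these data, passing the limit was not always enough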;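 note: 100% uses oxytocin at 75 nM as the full agonist control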
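Assay system: CHO-OTR cells, human receptor / Also added: oxytocin at about EC15, sub-maximal agonist stimulus / Dosing: single dose, 3.0 µM nominal final compound concentration / Incubation: 6 min pre-incubation, 100 s read / Technique: Fluo-8 calcium dye fluorescence / Read-out: % activation vs EC15 and EC100 oxytocin / Benchmarks: EC15 oxytocin low, 75 nM oxytocin high / Replicates: singlicate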
V1aR counter: activates human V1a receptor in oxytocin agonist counter-screen | P37288 | CHO-V1R cells, Fluo-8 calcium fluorescence, agonist mode; 0% DMSO, 100% 3 nM vasopressin | activation, % at 3 µM | actives 0.25% (n = 320,000) | AID 2797;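 active = activation above the mean activation of all tested compounds plus 3 SD, per screening run, cut at about 20% in these data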;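 note: signal is peak over basal fluorescence ratio across a 100 second FLIPR read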
OXTR agonist cf: confirmation of human oxytocin receptor agonists; activation, % at 3 µM; shares compounds with OXTR agonist; CHO-OTR cells, Fluo-8 calcium fluorescence, agonist; actives 20% (n = 390);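 active = mean activation above about 20% derived from the earlier single-dose screen, limit read from the data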;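 note: peak over minimum fluorescence ratio per well during a 100 second FLIPR read; 0% = DMSO alone and 100% = oxytocin high control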
V1R ag counter 3x: counter-screen for oxytocin receptor agonists: V1a receptor agonists; activation, % at 3 µM; CHO-V1R cells, Fluo-8 calcium fluorescence, agonist; actives 10% (n = 390); shares compounds with OXTR agonist;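 active = mean activation over triplicate exceeds the hit threshold set in the earlier primary screen, cut at about 20% in these data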;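 note: peak over basal fluorescence ratio within a 100 second read; 0% = DMSO alone and 100% = 3 nM vasopressin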
* hit, by the source's call; nt = no result shown; ! = not confirmed by another sample.

SMILES	TRPML3 ag	OXTR agonist	zfTRPN1 agonist	OXTR potentiate	V1aR counter	OXTR agonist cf	V1R ag counter 3x
CC1(c2ccc(OC(F)F)cc2)NC(=O)N(CC(=O)N2c3ccccc3NC(=O)C2(C)C)C1=O (centres undefined)	nt	5	nt	-5	4	nt	nt
C[C@H](CCC(=O)O)[C@H]1CC[C@H]2[C@@H]3[C@H](O)C[C@@H]4C[C@H](O)CC[C@]4(C)[C@H]3CC[C@]12C	nt	2	nt	-14	2	nt	nt
C[C@H]1CN([C@@H](C)CO)C(=O)c2cccc(NC(=O)C3CC3)c2O[C@H]1CN(C)Cc1ccncc1	nt	0	nt	-6	0	nt	nt
NC(=O)c1c(NC(=O)c2ccncc2)sc2c1CCCCCC2	nt	24*	nt	-8	13	14	21*
COc1ccc(NC(=O)CSc2nnc(CN3CCOCC3)n2C)cc1Cl	nt	0	nt	-8	-1	nt	nt
CN(C)c1ccc(C(=O)/C=C/c2cccnc2)cc1	nt	-1	nt	-1	-1	nt	nt
CC(C)(C)CC(C)(C)NCC(O)COc1ccc2c(c1)CCC2 (centres undefined)	1	21*	1	-11	15	5	4
COc1ccc(NC(=O)[C@@H](NS(=O)(=O)c2cccc(Cl)c2)C(C)C)cc1S(=O)(=O)N1CCOCC1	nt	0	nt	3	1	nt	nt
CC(C)CN(C(=O)Cn1nnc(-c2ccc(F)cc2)n1)C1CCS(=O)(=O)C1 (centres undefined)	nt	1	nt	-3	1	nt	nt
O=C(NC1CCCC1)C(c1cccs1)N(CC1CCCO1)C(=O)Cc1cccs1 (centres undefined)	0	20*	1	-13	-1	-1	1
COc1cc(OC)c2c(-c3ccccc3)cc(=O)oc2c1C(CCN1CCCC(C)C1)c1ccc(N(C)C)cc1 (centres undefined)	nt	4	nt	0	1	nt	nt
CCc1ccc(OC(C)C(=O)Nc2ccc(S(=O)(=O)Nc3nccs3)cc2)cc1 (centres undefined)	nt	20*	nt	-14	10	5	8
N#CCCn1nc(-c2ccc(Cl)cc2)cc1Nc1ccccc1NC(=O)C(F)(F)F	1	24*	4	-21	18	4	3
CCOc1cccc(CN2CCC(CCC(=O)NC3CC3)CC2)c1O	nt	0	nt	7	1	nt	nt
Cc1c(Cl)cccc1NC(=S)NNc1ncc(C(F)(F)F)cc1Cl	2	29*	5	-12	16	7	7
CC1(C)Oc2ccc3ccc(=O)oc3c2[C@@H](O)[C@@H]1O	nt	1	nt	-4	0	nt	nt
COC(=O)c1ccccc1S(=O)(=O)N1CCC(C(=O)NC2CCCCC2)CC1	nt	0	nt	-4	0	nt	nt
O=C(CCN1CCN(Cc2ccccc2)CC1)Nc1ccc(OCc2ccccc2)cc1	3	22*	3	-12	15	11	8
COC(=O)CN(c1nc(C)cc(OC)n1)S(=O)(=O)c1ccccc1	0	nt	0	nt	nt	nt	nt
Cc1nn(C)cc1C(C(=O)NC1CCCCC1)N(C(=O)Cc1cccs1)c1ccc(C(C)C)cc1 (centres undefined)	0	22*	2	-19	1	5	3
O=C(NNC(=S)NC(=O)c1ccccc1)c1cccc([N+](=O)[O-])c1	nt	29*	nt	-13	14	16	21*
Cc1cc(C(=O)COC(=O)c2cccnc2Cl)c(C)n1C	nt	0	nt	-6	0	nt	nt
O=C(Nc1ncc([N+](=O)[O-])s1)c1cccs1	nt	21*!	nt	-22	12	10	11
Cc1cccc(NC(=O)C2(c3ccc([N+](=O)[O-])cc3)CCCC2)c1	2	22*	8	-25	17	7	3
CCOC(=O)c1sc(NC(=O)Nc2ccc(Cl)cc2)cc1C	4	20*	18	-23	14	11	11
SMILES	TRPML3 ag	OXTR agonist	zfTRPN1 agonist	OXTR potentiate	V1aR counter	OXTR agonist cf	V1R ag counter 3x
Cc1ccc(S(=O)(=O)N2c3ccccc3-c3c(ssc3=S)C2(C)C)cc1	1	-3	-1	-10	0	nt	nt
Cc1cnc(NC(=O)c2cccs2)s1	nt	0	nt	-9	1	nt	nt
Cc1ccc(S(=O)(=O)Nc2ccccc2N(C)S(=O)(=O)c2ccc(C)cc2)cc1	nt	3	nt	-16	2	nt	nt
CCOc1ccc(-c2n[nH]c(=S)c3ccccc23)cc1	nt	-2	nt	-7	-1	nt	nt
COc1ccc(S(=O)(=O)N2CCCN(CCC(=O)Nc3cccc(C(F)(F)F)c3)CC2)cc1	2	22*	4	-12	17	8	6
CC[n+]1c(/C=C/N(C)c2ccccc2)oc2ccc(Cl)cc21	0	1	0	2	6	nt	nt
CC(=O)c1ccc(-c2ccc(C(=O)N(C)Cc3nc4ccccc4c(=O)[nH]3)o2)cc1	nt	8	nt	-8	9	nt	nt
COc1cccc(CNC(=O)c2ccccc2SCC(=O)N2CCCC2)c1	nt	0	nt	-1	-1	nt	nt
COc1ccc(C2=NO[C@@H]3C(=O)N(C4CCCCC4)C(=O)[C@H]23)cc1OC	4	21*	5	-8	18	12	13
CN(C)CCCN(C(=O)CCc1ccccc1)c1nc2ccc(Cl)cc2s1	3	24*	1	-12	14	6	2
COCCCN1CCN(C2Cc3ccccc3Sc3ccc(Cl)cc32)CC1 (centres undefined)	1	6	1	-2	5	nt	nt
Cc1ccsc1C(=O)N(C)CC(=O)N(CC(C)C)c1c(N)n(CC(C)C)c(=O)[nH]c1=O	nt	1	nt	2	0	nt	nt
CCOc1cc(/C=C2\NC(=S)N(c3c(C)n(C)n(-c4ccccc4)c3=O)C2=O)ccc1O	0	1	-2	-7	2	nt	nt
CC(Oc1cccc(Cl)c1)C(=O)Nc1ccc(S(=O)(=O)NC2=NCCCCC2)cc1 (centres undefined)	nt	14	nt	-16	10	nt	nt
O=C(N1CCCCC1)N1CCN(S(=O)(=O)c2ccc(Cl)cc2)CC1	0	27*	-2	-24	2	0	0
CCOc1ccc(-c2c(C(=O)N/N=C(\C)c3cccs3)nnn2-c2nonc2N)cc1	nt	4	nt	-6	11	nt	nt
N#Cc1cccc(NC(=O)COC(=O)c2cc(S(=O)(=O)Nc3ccccc3Cl)ccc2O)c1	nt	20*	nt	-10	15	11	11
O=C(CCC1CCCCC1)NC1CCCCC1	nt	-1	nt	1	-1	nt	nt
CCCCn1c(N)c(N(CCOC)C(=O)COC(=O)COc2ccc(CC)cc2)c(=O)[nH]c1=O	nt	1	nt	-1	0	nt	nt
COc1ccc(C(CCNCc2ccc(OC(C)C)cc2)c2ccccc2OC)cc1 (centres undefined)	nt	22*	nt	-18	15	12	9
C=CCSc1ccccc1C(=O)Nc1ncn[nH]1	nt	0	nt	3	1	nt	nt
CNc1nc2cc([N+](=O)[O-])c([N+](=O)[O-])cc2nc1NC	9	26*	27*	-11	11	23*	16
